Measured values as given in ChEMBL document CHEMBL1649405, “Structure-activity relationships study of 6-chloro-4-(2-chlorophenyl)-3-(2-hydroxyethyl) quinolin-2(1H)-one derivatives as novel non-nucleoside anti-hepatitis B virus agents” (Eur J Med Chem, 2011).

tested on: Hepatitis B virus; experiment: Antiviral activity against Hepatitis B virus infected in human HepG2(2.2.15) cells assessed as inhibition of viral surface antigen secretion after 6 days by ELISA; assay type: functional, organism-based; conditions: HepG2 2.2.15, 144 h; call rule not given here
In short: (§1)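 HepG 2.2.15 cells in DMEM with 10% FBS, 37 °C, 5% CO2. Treated for 6 days with refeeding every other day. Culture medium centrifuged at 6000 g to clear debris. HBeAg or HBsAg measured by quantitative ELISA on a microplate reader. IC50 = concentration giving 50% inhibition of secretion. Mean of two independent experiments.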

Structure (SMILES) | IC50 [µM]
O=C(O)CCC(=O)OCCc1c(-c2ccccc2Cl)c2cc(Cl)ccc2[nH]c1=O | 150
CCCCCCCC(=O)OCCc1c(-c2ccccc2Cl)c2cc(Cl)ccc2[nH]c1=O | 40
O=C(OCCc1c(-c2ccccc2Cl)c2cc(Cl)ccc2[nH]c1=O)c1ccc([N+](=O)[O-])cc1 | 1200
Cn1c(=O)c(CCO)c(-c2ccccc2Cl)c2cc(Cl)ccc21 | 22
O=C(CCC1CCCCC1)OCCc1c(-c2ccccc2Cl)c2cc(Cl)ccc2[nH]c1=O | 85
CCCC(=O)OCCc1c(-c2ccccc2Cl)c2cc(Cl)ccc2[nH]c1=O | 35
CCCCC(=O)OCCc1c(-c2ccccc2Cl)c2cc(Cl)ccc2[nH]c1=O | 82

The next lines start with the values.

IC50 [µM] | Structure (SMILES)
61 | COc1ccccc1/C=C/C(=O)OCCc1c(-c2ccccc2Cl)c2cc(Cl)ccc2[nH]c1=O
56 | O=C(COc1ccccc1)OCCc1c(-c2ccccc2Cl)c2cc(Cl)ccc2[nH]c1=O
20 | COc1cccc(/C=C/C(=O)OCCCc2c(-c3ccccc3Cl)c3cc(Cl)ccc3[nH]c2=O)c1
58 | O=C(/C=C/c1cccc(C(F)(F)F)c1)OCCc1c(-c2ccccc2Cl)c2cc(Cl)ccc2[nH]c1=O
490 | COc1ccc(/C=C/C(=O)OCCc2c(-c3ccccc3Cl)c3cc(Cl)ccc3[nH]c2=O)cc1
32 | O=C(OCCc1c(-c2ccccc2Cl)c2cc(Cl)ccc2[nH]c1=O)c1ccccc1
170 | O=C(CN1C(=O)c2ccccc2C1=O)OCCc1c(-c2ccccc2Cl)c2cc(Cl)ccc2[nH]c1=O
11 | COc1cccc(/C=C/C(=O)OCc2c(-c3ccccc3Cl)c3cc(Cl)ccc3[nH]c2=O)c1

tested on: not listed separately; experiment: Selectivity index, ratio of CC50 for human HepG2(2.2.15) cells to IC50 for Hepatitis B virus infected in human HepG2(2.2.15) cells assessed as inhibition of viral e antigen secretion; assay type: functional; conditions: not given
In short: (§2)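 Ratio of CC50 in HepG 2.2.15 cells to the IC50 for HBeAg or HBsAg secretion. Both values come from ELISA and cytotoxicity runs on the same cell line. Each input is the mean of two independent experiments.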

Structure (SMILES) | Selectivity Index
O=C(O)CCC(=O)OCCc1c(-c2ccccc2Cl)c2cc(Cl)ccc2[nH]c1=O | <1
CCCCCCCC(=O)OCCc1c(-c2ccccc2Cl)c2cc(Cl)ccc2[nH]c1=O | <1
COc1ccccc1/C=C/C(=O)OCCc1c(-c2ccccc2Cl)c2cc(Cl)ccc2[nH]c1=O | 32
O=C(OCCc1c(-c2ccccc2Cl)c2cc(Cl)ccc2[nH]c1=O)c1ccc([N+](=O)[O-])cc1 | 1
O=C(COc1ccccc1)OCCc1c(-c2ccccc2Cl)c2cc(Cl)ccc2[nH]c1=O | <1
Cn1c(=O)c(CCO)c(-c2ccccc2Cl)c2cc(Cl)ccc21 | 1
COc1cccc(/C=C/C(=O)OCCCc2c(-c3ccccc3Cl)c3cc(Cl)ccc3[nH]c2=O)c1 | >39
O=C(/C=C/c1cccc(C(F)(F)F)c1)OCCc1c(-c2ccccc2Cl)c2cc(Cl)ccc2[nH]c1=O | >63
COc1ccc(/C=C/C(=O)OCCc2c(-c3ccccc3Cl)c3cc(Cl)ccc3[nH]c2=O)cc1 | >25
O=C(OCCc1c(-c2ccccc2Cl)c2cc(Cl)ccc2[nH]c1=O)c1ccccc1 | <1
O=C(CCC1CCCCC1)OCCc1c(-c2ccccc2Cl)c2cc(Cl)ccc2[nH]c1=O | 1.5
CCCC(=O)OCCc1c(-c2ccccc2Cl)c2cc(Cl)ccc2[nH]c1=O | <1
CCCCC(=O)OCCc1c(-c2ccccc2Cl)c2cc(Cl)ccc2[nH]c1=O | <1
O=C(CN1C(=O)c2ccccc2C1=O)OCCc1c(-c2ccccc2Cl)c2cc(Cl)ccc2[nH]c1=O | <1
COc1cccc(/C=C/C(=O)OCc2c(-c3ccccc3Cl)c3cc(Cl)ccc3[nH]c2=O)c1 | >100

tested on: not listed separately; experiment: Selectivity index, ratio of CC50 for human HepG2(2.2.15) cells to IC50 for Hepatitis B virus infected in human HepG2(2.2.15) cells assessed as inhibition of viral surface antigen secretion; assay type: functional; conditions: not given; in short: as §2

Structure (SMILES) | Selectivity Index
O=C(O)CCC(=O)OCCc1c(-c2ccccc2Cl)c2cc(Cl)ccc2[nH]c1=O | <1
CCCCCCCC(=O)OCCc1c(-c2ccccc2Cl)c2cc(Cl)ccc2[nH]c1=O | 1.9
COc1ccccc1/C=C/C(=O)OCCc1c(-c2ccccc2Cl)c2cc(Cl)ccc2[nH]c1=O | 13
O=C(OCCc1c(-c2ccccc2Cl)c2cc(Cl)ccc2[nH]c1=O)c1ccc([N+](=O)[O-])cc1 | 1.4
O=C(COc1ccccc1)OCCc1c(-c2ccccc2Cl)c2cc(Cl)ccc2[nH]c1=O | 1.5
Cn1c(=O)c(CCO)c(-c2ccccc2Cl)c2cc(Cl)ccc21 | 1.6
COc1cccc(/C=C/C(=O)OCCCc2c(-c3ccccc3Cl)c3cc(Cl)ccc3[nH]c2=O)c1 | >55
O=C(/C=C/c1cccc(C(F)(F)F)c1)OCCc1c(-c2ccccc2Cl)c2cc(Cl)ccc2[nH]c1=O | >24
COc1ccc(/C=C/C(=O)OCCc2c(-c3ccccc3Cl)c3cc(Cl)ccc3[nH]c2=O)cc1 | >2.5
O=C(OCCc1c(-c2ccccc2Cl)c2cc(Cl)ccc2[nH]c1=O)c1ccccc1 | 1.42
O=C(CCC1CCCCC1)OCCc1c(-c2ccccc2Cl)c2cc(Cl)ccc2[nH]c1=O | 1.9
CCCC(=O)OCCc1c(-c2ccccc2Cl)c2cc(Cl)ccc2[nH]c1=O | 1.5
CCCCC(=O)OCCc1c(-c2ccccc2Cl)c2cc(Cl)ccc2[nH]c1=O | 2.4
O=C(CN1C(=O)c2ccccc2C1=O)OCCc1c(-c2ccccc2Cl)c2cc(Cl)ccc2[nH]c1=O | 5.7
COc1cccc(/C=C/C(=O)OCc2c(-c3ccccc3Cl)c3cc(Cl)ccc3[nH]c2=O)c1 | >170

tested on: Hepatitis B virus; experiment: Antiviral activity against Hepatitis B virus infected in human HepG2(2.2.15) cells assessed as inhibition of viral e antigen secretion after 6 days by ELISA; assay type: functional, organism-based; conditions: HepG2 2.2.15, 144 h; in short: as §1

Structure (SMILES) | IC50 [µM]
O=C(O)CCC(=O)OCCc1c(-c2ccccc2Cl)c2cc(Cl)ccc2[nH]c1=O | > 110
CCCCCCCC(=O)OCCc1c(-c2ccccc2Cl)c2cc(Cl)ccc2[nH]c1=O | > 78
O=C(OCCc1c(-c2ccccc2Cl)c2cc(Cl)ccc2[nH]c1=O)c1ccc([N+](=O)[O-])cc1 | 1600
Cn1c(=O)c(CCO)c(-c2ccccc2Cl)c2cc(Cl)ccc21 | 34
O=C(CCC1CCCCC1)OCCc1c(-c2ccccc2Cl)c2cc(Cl)ccc2[nH]c1=O | 110
CCCC(=O)OCCc1c(-c2ccccc2Cl)c2cc(Cl)ccc2[nH]c1=O | > 52
CCCCC(=O)OCCc1c(-c2ccccc2Cl)c2cc(Cl)ccc2[nH]c1=O | > 200

The remaining lines, values ahead:

IC50 [µM] | Structure (SMILES)
24 | COc1ccccc1/C=C/C(=O)OCCc1c(-c2ccccc2Cl)c2cc(Cl)ccc2[nH]c1=O
> 81 | O=C(COc1ccccc1)OCCc1c(-c2ccccc2Cl)c2cc(Cl)ccc2[nH]c1=O
28 | COc1cccc(/C=C/C(=O)OCCCc2c(-c3ccccc3Cl)c3cc(Cl)ccc3[nH]c2=O)c1
22 | O=C(/C=C/c1cccc(C(F)(F)F)c1)OCCc1c(-c2ccccc2Cl)c2cc(Cl)ccc2[nH]c1=O
48 | COc1ccc(/C=C/C(=O)OCCc2c(-c3ccccc3Cl)c3cc(Cl)ccc3[nH]c2=O)cc1
> 43 | O=C(OCCc1c(-c2ccccc2Cl)c2cc(Cl)ccc2[nH]c1=O)c1ccccc1
> 960 | O=C(CN1C(=O)c2ccccc2C1=O)OCCc1c(-c2ccccc2Cl)c2cc(Cl)ccc2[nH]c1=O
18 | COc1cccc(/C=C/C(=O)OCc2c(-c3ccccc3Cl)c3cc(Cl)ccc3[nH]c2=O)c1

tested on: Hepatitis B virus; experiment: Antiviral activity against Hepatitis B virus infected in human HepG2(2.2.15) cells assessed as inhibition of viral DNA replication after 6 days by PCR analysis; assay type: functional, organism-based; conditions: Hepatitis B virus, HepG2 2.2.15, 144 h; read-out: IC50
In short: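 HepG 2.2.15 cells in DMEM with 10% FBS, 5 mM L-glutamine, penicillin/streptomycin, 37 °C, 5% CO2; seeded 5 × 10^5 per well, medium changed every 2 days. Compound added after 6 days, refed every other day for 6 more days. HBV DNA by real-time PCR against a cloned HBV plasmid standard series. IC50 = 50% inhibition. Mean of two independent experiments.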

IC50 [µM] | Structure (SMILES)
410 | O=C(/C=C/c1cccc(C(F)(F)F)c1)OCCc1c(-c2ccccc2Cl)c2cc(Cl)ccc2[nH]c1=O
160 | COc1cccc(/C=C/C(=O)OCc2c(-c3ccccc3Cl)c3cc(Cl)ccc3[nH]c2=O)c1

same assay, conditions: hepg2 2.2.15

IC50 | Structure (SMILES)
Not Active | COc1ccccc1/C=C/C(=O)OCCc1c(-c2ccccc2Cl)c2cc(Cl)ccc2[nH]c1=O
Not Active | COc1cccc(/C=C/C(=O)OCCCc2c(-c3ccccc3Cl)c3cc(Cl)ccc3[nH]c2=O)c1
Not Active | COc1ccc(/C=C/C(=O)OCCc2c(-c3ccccc3Cl)c3cc(Cl)ccc3[nH]c2=O)cc1

tested on: not listed separately; experiment: Cytotoxicity against human HepG2(2.2.15) cells; assay type: cell-based; conditions: not given
In short: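 HepG 2.2.15 cells in DMEM with 10% FBS, 37 °C, 5% CO2. CC50 = concentration killing 50% of cells. Mean of two independent experiments.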

Structure (SMILES) | CC50 [µM]
O=C(O)CCC(=O)OCCc1c(-c2ccccc2Cl)c2cc(Cl)ccc2[nH]c1=O | 110
CCCCCCCC(=O)OCCc1c(-c2ccccc2Cl)c2cc(Cl)ccc2[nH]c1=O | 78
COc1ccccc1/C=C/C(=O)OCCc1c(-c2ccccc2Cl)c2cc(Cl)ccc2[nH]c1=O | 770
O=C(OCCc1c(-c2ccccc2Cl)c2cc(Cl)ccc2[nH]c1=O)c1ccc([N+](=O)[O-])cc1 | 1600
O=C(COc1ccccc1)OCCc1c(-c2ccccc2Cl)c2cc(Cl)ccc2[nH]c1=O | 81
Cn1c(=O)c(CCO)c(-c2ccccc2Cl)c2cc(Cl)ccc21 | 34
COc1cccc(/C=C/C(=O)OCCCc2c(-c3ccccc3Cl)c3cc(Cl)ccc3[nH]c2=O)c1 | > 1100
O=C(/C=C/c1cccc(C(F)(F)F)c1)OCCc1c(-c2ccccc2Cl)c2cc(Cl)ccc2[nH]c1=O | > 1400
COc1ccc(/C=C/C(=O)OCCc2c(-c3ccccc3Cl)c3cc(Cl)ccc3[nH]c2=O)cc1 | > 1200
O=C(OCCc1c(-c2ccccc2Cl)c2cc(Cl)ccc2[nH]c1=O)c1ccccc1 | 43
O=C(CCC1CCCCC1)OCCc1c(-c2ccccc2Cl)c2cc(Cl)ccc2[nH]c1=O | 160
CCCC(=O)OCCc1c(-c2ccccc2Cl)c2cc(Cl)ccc2[nH]c1=O | 52
CCCCC(=O)OCCc1c(-c2ccccc2Cl)c2cc(Cl)ccc2[nH]c1=O | 200
O=C(CN1C(=O)c2ccccc2C1=O)OCCc1c(-c2ccccc2Cl)c2cc(Cl)ccc2[nH]c1=O | 960
COc1cccc(/C=C/C(=O)OCc2c(-c3ccccc3Cl)c3cc(Cl)ccc3[nH]c2=O)c1 | > 1800
